Results: ChEMBL document CHEMBL1811786, “Identification of MK-5710 ((8aS)-8a-methyl-1,3-dioxo-2-[(1S,2R)-2-phenylcyclo- propyl]-N-(1-phenyl-1H-pyrazol-5-yl)hexahydro-imidazo[1,5-a]pyrazine-7(1H)-carboxamide), a potent smoothened antagonist for use in Hedgehog pathway dependent malignancies, part 2” (Bioorg Med Chem Lett, 2011)

Key:
hERG (KCNH2) = hERG (KCNH2) (Homo sapiens, UniProt Q12809); assay: Inhibition of human ERG at 30 uM
[1] = Inhibition of Voltage-gated sodium channel at 30 uM
[2] = Cmax in iv dosed dog; format: ADME, organism-based, Canis lupus familiaris; design: route intravenous; settings: in vivo
Canis familiaris [3] = assay: Toxicity in iv dosed vagotomized dog assessed as change in cardiovascular parameters; format: organism-based, Canis lupus familiaris, Heart; settings: in vivo
Canis familiaris [4] = assay: Toxicity in iv dosed vagotomized dog assessed as change in hemodynamic parameters; format: organism-based, Canis lupus familiaris; settings: in vivo
Cytochrome P450 2C9 = Cytochrome P450 2C9 (Homo sapiens, UniProt P11712); assay: Inhibition of CYP2C9; format: ADME
Cytochrome P450 3A4 = Cytochrome P450 3A4 (Homo sapiens, UniProt P08684); assay: Inhibition of CYP3A4; format: ADME
Cytochrome P450 2D6 = Cytochrome P450 2D6 (Homo sapiens, UniProt P10635); assay: Inhibition of CYP2D6; format: ADME
Mus musculus [5] = assay: Inhibition of Shh pathway in mouse medulloblastoma allograft model assessed as reduction in tumor Gli-1 mRNA expression at 80 mg/kg, po administered as single dose measured after 4 hrs; format: functional
Outline: (§1)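 Tumor-bearing medulloblastoma mice given a single oral 80 mg/kg dose. Tumor biopsies taken at timepoints up to 24 h; Hh-pathway inhibition measured as reduction of Gli-1 mRNA.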

Mus musculus [6] = assay: Inhibition of Shh pathway in mouse medulloblastoma allograft model assessed as reduction in tumor Gli-1 mRNA expression at 80 mg/kg, po administered as single dose measured after 6 hrs; format: functional; outline: as §1
Mus musculus [7] = assay: Inhibition of Shh pathway in mouse medulloblastoma allograft model assessed as reduction in tumor Gli-1 mRNA expression at 80 mg/kg, po administered as single dose measured after 8 hrs; format: functional; outline: as §1
Mus musculus [8] = assay: Inhibition of Shh pathway in mouse medulloblastoma allograft model assessed as reduction in tumor Gli-1 mRNA expression at 80 mg/kg, po administered as single dose; format: functional, organism-based; design: dose 80 mg/kg; settings: TDE = time-dependent effect; outline: as §1
Mus musculus [9] = assay: Toxicity in mouse medulloblastoma allograft model assessed as adverse effects at 40 mg/kg, po bid for 3 weeks; format: organism-based; design: dose 40 mg/kg, route oral; settings: in vivo, 504 h
Outline: (§2)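 Primary mouse medulloblastoma allograft, subcutaneous. Mice randomized when tumors averaged 400 mm³. Oral dosing for 3 weeks, bid at 40, 80, 120 or 160 mg/kg, or 80 mg/kg qd. Compound given as a suspension in 0.24% SDS/0.5% Methocel, with a BID vehicle control. Tumor volume tracked over days; body weight, physical signs and mortality monitored.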

Mus musculus [10] = assay: Toxicity in mouse medulloblastoma allograft model assessed as adverse effects at 80 mg/kg, po bid for 3 weeks; format: organism-based; design: dose 80 mg/kg, route oral; settings: in vivo, 504 h; outline: as §2
Mus musculus [11] = assay: Toxicity in mouse medulloblastoma allograft model assessed as adverse effects at 120 mg/kg, po bid for 3 weeks; format: organism-based; design: dose 120 mg/kg, route oral; settings: in vivo, 504 h; outline: as §2
Mus musculus [12] = assay: Toxicity in mouse medulloblastoma allograft model assessed as adverse effects at 160 mg/kg, po bid for 3 weeks; format: organism-based; design: dose 160 mg/kg, route oral; settings: in vivo, 504 h; outline: as §2
Mus musculus [13] = assay: Toxicity in mouse medulloblastoma allograft model assessed as adverse effects at 80 mg/kg, po qd for 3 weeks; format: organism-based; design: dose 80 mg/kg, route oral; settings: in vivo, 504 h; outline: as §2
Protein smoothened [14] = molecular target: T1, Protein smoothened (Homo sapiens, UniProt Q99835); assay: Displacement of BODIPY-cyclopamine from human Smo expressed in HEK293 cells in presence of 2% fetal calf serum; format: cell-based
Outline: (§3)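 Competition binding: displacement of fluorescently labeled bodipy-cyclopamine from recombinant human Smo expressed in HEK-293 cells. Run in 2% fetal calf serum and, separately, in 20% normal human serum. IC50 values are means of at least five experiments.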

Protein smoothened [15] = molecular target: T1, Protein smoothened; assay: Displacement of BODIPY-cyclopamine from human Smo expressed in HEK293 cells in presence of 20% normal human serum; format: cell-based; outline: as §3
Rattus norvegicus = species on record: Rattus norvegicus; assay: Clearance in rat; format: ADME, organism-based; settings: in vivo
[16] = Half life in rat; format: ADME, organism-based; settings: in vivo
[17] = Volume of distribution at steady state in rat; format: ADME, organism-based; settings: in vivo, read-out: Vdss
[18] = Oral bioavailability in rat; format: ADME, organism-based; settings: in vivo
Canis familiaris [19] = species on record: Canis familiaris; assay: Clearance in dog; format: ADME, organism-based, Canis lupus familiaris; settings: in vivo
[20] = Half life in dog; format: ADME, organism-based, Canis lupus familiaris; settings: in vivo
[21] = Volume of distribution at steady state in dog; format: ADME, organism-based, Canis lupus familiaris; settings: in vivo, read-out: Vdss
[22] = Oral bioavailability in dog; format: ADME, organism-based, Canis lupus familiaris; settings: in vivo

T1 sequence (Q99835 whole entry): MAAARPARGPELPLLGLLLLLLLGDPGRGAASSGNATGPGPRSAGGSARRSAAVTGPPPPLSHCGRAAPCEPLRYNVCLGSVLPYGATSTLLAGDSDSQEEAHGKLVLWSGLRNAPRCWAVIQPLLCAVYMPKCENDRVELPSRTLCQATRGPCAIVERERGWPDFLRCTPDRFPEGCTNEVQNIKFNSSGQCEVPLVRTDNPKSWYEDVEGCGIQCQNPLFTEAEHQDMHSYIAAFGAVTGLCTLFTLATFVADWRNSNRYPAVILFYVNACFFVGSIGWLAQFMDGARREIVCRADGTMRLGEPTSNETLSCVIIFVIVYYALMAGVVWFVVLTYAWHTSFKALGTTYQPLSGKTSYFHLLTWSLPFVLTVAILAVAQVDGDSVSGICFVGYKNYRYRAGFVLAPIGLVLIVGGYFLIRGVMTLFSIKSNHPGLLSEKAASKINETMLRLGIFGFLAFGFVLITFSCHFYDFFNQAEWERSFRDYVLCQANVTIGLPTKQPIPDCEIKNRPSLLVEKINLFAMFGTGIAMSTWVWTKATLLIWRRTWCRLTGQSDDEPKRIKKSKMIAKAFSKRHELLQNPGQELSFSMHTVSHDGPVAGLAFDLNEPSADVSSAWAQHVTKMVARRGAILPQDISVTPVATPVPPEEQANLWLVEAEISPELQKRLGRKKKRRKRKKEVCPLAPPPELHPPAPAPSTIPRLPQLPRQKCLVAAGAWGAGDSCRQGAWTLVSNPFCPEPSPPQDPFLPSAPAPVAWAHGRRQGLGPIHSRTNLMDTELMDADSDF
Sequence of hERG (KCNH2) (Q12809 whole entry): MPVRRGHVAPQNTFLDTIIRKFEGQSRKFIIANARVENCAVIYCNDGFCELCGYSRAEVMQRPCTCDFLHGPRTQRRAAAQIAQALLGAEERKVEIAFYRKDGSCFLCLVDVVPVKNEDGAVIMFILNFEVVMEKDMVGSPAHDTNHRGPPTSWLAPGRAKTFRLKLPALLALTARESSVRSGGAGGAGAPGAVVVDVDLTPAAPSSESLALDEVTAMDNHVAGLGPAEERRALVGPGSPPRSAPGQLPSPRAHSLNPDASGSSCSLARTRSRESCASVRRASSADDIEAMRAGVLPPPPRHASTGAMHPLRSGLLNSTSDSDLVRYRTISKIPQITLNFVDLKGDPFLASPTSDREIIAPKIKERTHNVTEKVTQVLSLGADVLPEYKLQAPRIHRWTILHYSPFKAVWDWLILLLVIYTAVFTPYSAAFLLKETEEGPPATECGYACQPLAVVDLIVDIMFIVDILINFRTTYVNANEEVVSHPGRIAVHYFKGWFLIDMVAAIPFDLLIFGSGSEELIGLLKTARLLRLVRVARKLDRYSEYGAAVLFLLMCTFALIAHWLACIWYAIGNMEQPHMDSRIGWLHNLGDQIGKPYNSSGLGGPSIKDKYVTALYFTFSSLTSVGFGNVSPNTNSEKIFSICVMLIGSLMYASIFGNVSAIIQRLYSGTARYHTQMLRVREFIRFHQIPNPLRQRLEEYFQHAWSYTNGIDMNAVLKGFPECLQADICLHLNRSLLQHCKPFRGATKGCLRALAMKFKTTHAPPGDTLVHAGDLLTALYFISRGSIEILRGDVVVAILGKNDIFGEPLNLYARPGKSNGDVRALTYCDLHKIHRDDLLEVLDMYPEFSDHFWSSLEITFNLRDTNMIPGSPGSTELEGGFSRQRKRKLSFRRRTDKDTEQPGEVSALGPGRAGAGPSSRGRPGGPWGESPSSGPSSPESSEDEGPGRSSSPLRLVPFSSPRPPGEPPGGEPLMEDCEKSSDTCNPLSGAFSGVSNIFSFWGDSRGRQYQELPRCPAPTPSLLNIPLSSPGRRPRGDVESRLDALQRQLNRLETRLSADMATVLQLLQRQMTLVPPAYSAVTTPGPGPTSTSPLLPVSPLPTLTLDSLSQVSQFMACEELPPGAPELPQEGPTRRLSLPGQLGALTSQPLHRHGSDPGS
Sequence of Cytochrome P450 2C9 (P11712 whole entry): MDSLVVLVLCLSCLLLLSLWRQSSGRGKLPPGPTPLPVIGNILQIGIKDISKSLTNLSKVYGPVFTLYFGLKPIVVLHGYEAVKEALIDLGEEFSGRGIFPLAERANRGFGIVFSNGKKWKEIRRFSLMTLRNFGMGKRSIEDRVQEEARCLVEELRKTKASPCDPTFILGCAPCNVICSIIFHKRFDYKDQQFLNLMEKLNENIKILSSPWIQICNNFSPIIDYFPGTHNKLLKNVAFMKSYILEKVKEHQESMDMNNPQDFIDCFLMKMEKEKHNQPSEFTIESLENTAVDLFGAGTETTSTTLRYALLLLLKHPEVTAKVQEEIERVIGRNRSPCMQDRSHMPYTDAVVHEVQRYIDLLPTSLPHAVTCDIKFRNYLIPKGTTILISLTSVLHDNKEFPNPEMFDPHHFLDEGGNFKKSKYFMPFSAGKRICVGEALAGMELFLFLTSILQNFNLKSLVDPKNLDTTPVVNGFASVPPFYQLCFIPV
Sequence of Cytochrome P450 3A4 (P08684 whole entry): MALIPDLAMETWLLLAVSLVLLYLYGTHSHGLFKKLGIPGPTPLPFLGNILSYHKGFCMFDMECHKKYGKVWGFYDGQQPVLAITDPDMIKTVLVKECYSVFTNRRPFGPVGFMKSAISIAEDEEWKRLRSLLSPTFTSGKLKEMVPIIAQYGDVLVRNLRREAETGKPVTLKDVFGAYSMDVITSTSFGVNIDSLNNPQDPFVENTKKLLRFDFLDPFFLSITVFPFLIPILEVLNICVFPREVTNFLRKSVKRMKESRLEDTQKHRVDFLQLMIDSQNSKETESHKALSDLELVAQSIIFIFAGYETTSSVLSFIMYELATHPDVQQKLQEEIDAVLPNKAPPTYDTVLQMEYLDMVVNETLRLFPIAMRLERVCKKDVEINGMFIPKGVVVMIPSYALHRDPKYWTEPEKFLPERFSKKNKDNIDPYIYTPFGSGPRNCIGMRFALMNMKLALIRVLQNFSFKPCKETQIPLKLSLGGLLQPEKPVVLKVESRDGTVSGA
Sequence of Cytochrome P450 2D6 (P10635 whole entry): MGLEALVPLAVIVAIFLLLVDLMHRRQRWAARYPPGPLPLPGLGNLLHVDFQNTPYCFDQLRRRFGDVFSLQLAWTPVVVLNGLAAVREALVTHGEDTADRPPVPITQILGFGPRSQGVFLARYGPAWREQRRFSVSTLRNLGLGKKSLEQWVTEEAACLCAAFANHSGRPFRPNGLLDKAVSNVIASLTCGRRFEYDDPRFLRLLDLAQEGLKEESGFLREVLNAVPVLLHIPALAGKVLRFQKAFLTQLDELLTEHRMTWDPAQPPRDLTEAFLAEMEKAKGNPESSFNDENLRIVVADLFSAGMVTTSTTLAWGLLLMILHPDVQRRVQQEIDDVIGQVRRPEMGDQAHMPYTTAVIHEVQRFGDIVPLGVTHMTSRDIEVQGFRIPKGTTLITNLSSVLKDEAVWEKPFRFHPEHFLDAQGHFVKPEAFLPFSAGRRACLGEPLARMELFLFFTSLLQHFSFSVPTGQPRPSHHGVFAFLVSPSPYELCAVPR

With `C[C@@]12CN(C(=O)Nc3ccnn3-c3ccccc3)CCN1C(=O)N([C@H]1C[C@@H]1c1ccccc1)C2=O` the inhibition at 30 µM (hERG (KCNH2)) was 27%, the inhibition [1] was 45% and the Cmax [2] was 16 µM. The Activity (Canis familiaris [3]) was “Non-toxic”, the Activity (Canis familiaris [4]) was “Non-toxic” and the IC50 (Cytochrome P450 2C9) was greater than 40000 nM. For the same compound, the IC50 (Cytochrome P450 3A4) was greater than 40000 nM, the IC50 (Cytochrome P450 2D6) was greater than 40000 nM and the inhibition in vivo at 80 mg/kg (Mus musculus [5]) was 77%. The inhibition in vivo at 80 mg/kg (Mus musculus [6]) was greater than 85%, the inhibition in vivo at 80 mg/kg (Mus musculus [7]) was greater than 85% and the inhibition (Mus musculus [8]) was “tde”. For the same compound, the Activity (Mus musculus [9]) was “Non-toxic”, the Activity (Mus musculus [10]) was “Non-toxic” and the Activity (Mus musculus [11]) was “Non-toxic”. The Activity (Mus musculus [12]) was “Non-toxic”, the Activity (Mus musculus [13]) was “Non-toxic” and the IC50 (Protein smoothened [14]) was 13 nM. The IC50 (Protein smoothened [15]) was 22 nM, the clearance (Rattus norvegicus) was 22 mL/min/kg and the half-life [16] was 5.1 h. The Vd [17] was 2.9 L/kg, the bioavailability [18] was 40% and the clearance (Canis familiaris [19]) was 22 mL/min/kg. The half-life [20] was 1.1 h, the Vd [21] was 2 L/kg and the bioavailability [22] was 52%.
